Assay results as given in the RNAGym collection of RNA variant scans (doi:10.1126/science.aae0568).
Variants at the floor of the assay were thinned out.

B1: tRNA (parent)
chain: GUUCCGUUGGCGUAAUGGUAACGCGUCUCCCUCCUAAGGAGAAGACUGCGGGUUCGAGUCCCGUACGGAACG

Variants of: B1
Assay: yeast fitness relative to wild type (ratio to wild type); higher = fitter; tRNA-Arg(CCU), competitive growth, 37 C, YPD
Outline: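 Genotype frequency changes were the basis for Darwinian fitness relative to wild type. The frequencies came from 100-nucleotide paired-end sequencing of gene amplicons from the start population and each end population of pooled yeast strains with tRNA-Arg(CCU) gene variants at the native locus. Competition ran in YPD at 37°C for 24 hours in six replicates, genotypes needed ≥ 100 starting reads, and estimates < 0.5 were set to 0.5.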

Row | Variant | yeast fitness
1 | GUUCCGUGGGCGUAAUGGUAACGCGUCUCCCUCCAAAGGAGAAGACUGCGGGUACGAGUCCCGUACGGAACG [U8G U35A U54A] | 0.548
2 | GUUCCGUUGGCGUCAUGGUAACGCGUCUCUCUCCUAAGGAGAAGACUGCGGGUUCGAGUCCCGUACGCAACG [A14C C30U G68C] | ≤ 0.5
3 | GUUCCGUUGGCGUAAAGGUAUCGCGUCUCCCUCCUAAGGAGAAGCCUGCGGGUUCGAGUCCCGUACGGAACG [U16A A21U A45C] | ≤ 0.5
4 | GUUCCGCUGGCGUAAUGGUAGCGCGUCUCCCUCCUAAGGAGAAGACUGUGGGUUCGAGUCCCGUACGGAACG [U7C A21G C49U] | 0.722
5 | GUUCCGUUGGCGUAAUGGUAACGAGUCUCCCUCCGAAGGAGAAGAUUGCGGGUUCGAGUCCCGUACGAAACG [C24A U35G C46U G68A] | ≤ 0.5
6 | GUUCCGUUGGUGUAAUGGUAACGCGUCUUCCUCCUAAGGAGAAGACUGCGGGUUCGAGUCCCGUACAGAUCG [C11U C29U G67A A70U] | 0.578
7 | GUUCAGUUGGAGUAAUGGUAACGCGUCUCCCUCCUAAGGAGAAGACUGCGGGUUCGAGAGCCGUACGGAACG [C5A C11A U59A C60G] | ≤ 0.5
8 | GUUCCGUUGGCGUAAAGGUAACGCGCCUCACUCCUAAGGAGAAGACUGCGGGUUCGAGUCCCGUACGGAACG [U16A U26C C30A] | ≤ 0.5
9 | GUUCCGUUGGCAUAAUGGUGACGCGUCUCCCUCCUAAGGAGAAGUCUGGGGCUUCGAGUCCCGUACGGAACG [G12A A20G A45U C49G G52C] | ≤ 0.5
10 | GUUCCGUUGGCGUAAUGGUAACGCGUCUCCCUCCUAAGGAGAAGACAGCGGGUUCGAGCCCCGUACGGAACG [U47A U59C] | 0.873
11 | GUUCCGUUGGCGUAAUGGUAACGCAUCUCCCUCCUAAGGCGAAGACUGCGGGUUCGAGUCCCGUACGGAUCG [G25A A40C A70U] | 0.625
12 | GUUCCGUUGGCGUAAUGGUAACGCCUCUCCCUGCUAAGGAGAAGACUGCCGGUCCGAGUCCCGUACGGAACG [G25C C33G G50C U54C] | ≤ 0.5
13 | GAUCCGUUGGCGUAAUGGUAACGCGUCUCCCUCCUAAGGAGAAGACUGCGGGUUCGAGUCUCGUACCGAACG [U2A C61U G67C] | ≤ 0.5
14 | GUUCCGUUGGCGUAAUGGUAACGCGUCUGCCUCAUAAGGAGAAGACUGCGGGUUCGAGUACCGUACGGCACG [C29G C34A C60A A69C] | ≤ 0.5
15 | GUUCCGUUCGCGCAAUGGUAACGCGUCUCGCUCCUAAGGAGAAGACUGCGGGUUCGAGUCUCGUACGGAACG [G9C U13C C30G C61U] | ≤ 0.5
16 | GUUCCGUUGGCGCAAUGAUAACGCGUCUCCCUCCUAAGGAGAAGACUGCGGGUUCGAGUCCCGUACGGAACG [U13C G18A] | 0.843
17 | GUUCCGUUGGCGUACUGGUAACGCGUCUCCCUCCUAAGGCGAAGACUGCGGGUUCGAGUCCCGUACGGAACG [A15C A40C] | 0.609
18 | GUUCCGUCGGCGUAAUGGUAACGCGUCUCCCUCCUAAGGAGGAGACUGCGGGUUCGAGUCUCGUACGGAACG [U8C A42G C61U] | 0.526
19 | GUUCCGUUGGCGUAAUGGUAAUGGGUCUCCCUCCUAAGGAGAAGACUGCGGGUUCGAGUCACGUACGGAACG [C22U C24G C61A] | 0.53

Row | Variant | yeast fitness
20 | GUUCCGUUGGCGUAUUGGUAAGGCGUCUCCUUCCUAAGGAGAAGACUGCGGGUUCGAGUACCGUACGGAACG [A15U C22G C31U C60A] | ≤ 0.5
21 | GUUCCGUUGGCGUAAUGGUAACGCGACUCCCUCCUAAGGCAAAGACUGCGGGUUCGAAUCCCGUACGGAACG [U26A A40C G41A G58A] | 0.655
22 | GUUCCGUUAGCGCAAUGGUAACGCGUCUCCCUCCUAAGGAGAAGACUGCGGGUUCGAGUCCCGUACGGAACG [G9A U13C] | 0.893
23 | GUUCGGUUGGCGUAAUGGUAACGCGUCUCCCUCCUAAGGAGAAGACUGCGGGUUCGAGUCACGUACAGAACG [C5G C61A G67A] | 0.529
24 | GUUCCAUUAGCGUAAUGGUAUCGCGUCUCCGUCCUAAGGAGAAGACUGCGGGUUCGAGUCCCGUACGGAACG [G6A G9A A21U C31G] | ≤ 0.5
25 | GUUCCGUUCGCGUAAUAGCAACACGUCUCCCUCCUAAGGAGAAGACUGUGGGUUUGAGUCCCGUACGGAACG [G9C G17A U19C G23A C49U C55U] | ≤ 0.5
26 | GUUCCGUGGGCGUGAUGAUAACGCGUCUCCCUCCUAAGGAGAAGACAGCGGGUUCGAGUCCGGUACGGAACG [U8G A14G G18A U47A C62G] | ≤ 0.5
27 | GGUCCGUCGGCGUAAUGGUAACGCGCCUCCCUCCUAAGGAGAAGACUGCGGGUUCAAGUCCCGUACGGAACG [U2G U8C U26C G56A] | ≤ 0.5
28 | GUUCCGUUGGCGUAUUGGUAAAAAGUCUCCCUCCUAAGGAGAAGAAUGCGGGUUCGAGUCCCGUACGGAACG [A15U C22A G23A C24A C46A] | ≤ 0.5
29 | GUGCCGUUGGCGUAAUGGUAACGCGUGUCCCUCCCAAGGAGAAGACUGCGGGUUCGAGUCCCGUACGGAACG [U3G C27G U35C] | ≤ 0.5
30 | GUUCCGUUGGCGUAAUGGUAAGGCGUCUCCCUCCUCAGGGGAAGACUGCGGGUUCGACUACCGUACGGAACG [C22G A36C A40G G58C C60A] | ≤ 0.5
31 | GUUCCGUUGGCGUAAUGGGAACGCAUCUCCCUCCUAAGGAGAAGACUGCGGGUUCGAGUCCCGUACAGAACG [U19G G25A G67A] | 0.934
32 | GUUGCGUUGGCGUAAUGGCAACGCGUCUCCCUCCUAAGGAGAGGCUUGCGGGUUCGAGUCCCGUACGGAACG [C4G U19C A43G A45C C46U] | ≤ 0.5
33 | GUUCGGUUGGCGUAAUCGUAACGCGUCUCCCUCCUAAGGAGAAGACUGCGGGUUCGAGUCCCGUACGGAUCG [C5G G17C A70U] | ≤ 0.5
34 | GUUCCGUUGGCGUAAUGGUAACCCGUGUCCCUCCUAAGGAGAAGACUGCGGGCUCGAGUCCAGUACGGAACG [G23C C27G U53C C62A] | 0.619
35 | GUUCCGUUGACGUAAUGGUAACGCGUCUCCCUCCGAUGGAGAAGACCGCGGGUUCCAGUCCCGUACGGCACG [G10A U35G A37U U47C G56C A69C] | ≤ 0.5
36 | GUUCCGUUGGCGUAAUGAUAACGCGUCUCUCUCCUAAGGACAAGACUGCAGGUUCGAGUCCCGUACCGAACG [G18A C30U G41C G50A G67C] | 0.666
37 | GUUUCGUUGACGUAAUGGUAACGCGUCUCCCUCCUAAGGAGAAGACUGCGGGUUCGAGUCCCGUAUGGAACG [C4U G10A C66U] | 0.663
